# Measured values from ChEMBL document CHEMBL1156332, “Polysubstituted pyrazoles, part 6. Synthesis of some 1-(4-chlorophenyl)-4-hydroxy-1H-pyrazol-3-carbonyl derivatives linked to nitrogenous heterocyclic ring systems as potential antitumor agents” (2010).
# Tests used:
# Type in all cases: functional
# MDA-MB-468 = assay: Growth inhibition of human MDA-MB-468 cells after 48 hrs by sulforhodamine B assay; conditions: MDA-MB-468, 48 h
# Method in brief: (§1)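 NCI 60-line panel, five concentrations (0.01–100 µM) from DMSO stock diluted in medium with gentamicin. Cells were plated 24 h before dosing, with time-zero plates fixed at drug addition, then exposed 48 h at 37 °C, 5% CO₂. Adherent cells were fixed with cold TCA (10% final) and suspension cells with 16% TCA. Staining used 0.4% SRB, solubilised in 10 mM Tris and read at 515 nm. GI₅₀ was taken from log concentration–% growth curves.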
# [1] = Cytotoxicity against human melanoma cells after 48 hrs by sulforhodamine B assay; conditions: Melanoma cell; for CC50: read-out: LC50 (the source's name)
# Method in brief: (§2)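 NCI five-dose screen: about 60 human tumour lines grouped into nine subpanels were plated and incubated 24 h before dosing. Compounds went in as DMSO stock and were diluted in medium to five final concentrations (0.01–100 µM). Exposure was 48 h continuous at 37 °C, 5% CO₂, followed by TCA fixation and SRB staining read at 515 nm. Per-line GI₅₀, TGI and LC₅₀ came from log concentration–% growth curves, averaged per subpanel as MG-MID.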
# BT-549 = assay: Growth inhibition of human BT549 cells after 48 hrs by sulforhodamine B assay; conditions: BT-549, 48 h; method in brief: as §1
# T47D = assay: Growth inhibition of human T47D cells after 48 hrs by sulforhodamine B assay
# Method in brief: (§3)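 Adherent lines plated and held 24 h at 37 °C, 5% CO2, 100% humidity; time-zero plates TCA-fixed at drug addition. Drugs from DMSO stocks were made into five concentrations by 10-fold or half-log serial dilution and applied for 48 h continuous exposure. Cells were fixed with cold TCA (10% final) for 60 min at 4 °C, then stained with 0.4% SRB in 1% acetic acid for 10 min. Dye was solubilized in 10 mM Tris base and read at 515 nm. GI50 was taken from log concentration–growth curves.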
# HOP-62 = assay: Growth inhibition of human HOP62 cells after 48 hrs by sulforhodamine B assay; conditions: HOP-62, 48 h; method in brief: as §1
# NCI/ADR-RES = assay: Growth inhibition of human NCI/ADR-RES cells after 48 hrs by sulforhodamine B assay; method in brief: as §1
# [2] = Cytotoxicity against human ovarian cancer cells after 48 hrs by sulforhodamine B assay; conditions: Cancer cell lines; method in brief: as §2
# SNB-19 = assay: Growth inhibition of human SNB19 cells after 48 hrs by sulforhodamine B assay; conditions: SNB-19, 48 h; method in brief: as §3
# A498 = assay: Growth inhibition of human A498 cells after 48 hrs by sulforhodamine B assay; conditions: A498, 48 h; method in brief: as §1
# EKVX = assay: Growth inhibition of human EKVX cells after 48 hrs by sulforhodamine B assay; method in brief: as §1
# OVCAR-5 = assay: Growth inhibition of human OVCAR5 cells after 48 hrs by sulforhodamine B assay; conditions: OVCAR-5, 48 h; method in brief: as §1
# HT-29 = assay: Growth inhibition of human HT-29 cells after 48 hrs by sulforhodamine B assay; conditions: HT-29, 48 h; method in brief: as §1
# UO-31 = assay: Growth inhibition of human UO31 cells after 48 hrs by sulforhodamine B assay; conditions: UO-31, 48 h; method in brief: as §3
# A549 = assay: Growth inhibition of human A549 cells after 48 hrs by sulforhodamine B assay; conditions: A549, 48 h; method in brief: as §1
# UACC-257 = assay: Growth inhibition of human UACC257 cells after 48 hrs by sulforhodamine B assay; conditions: UACC-257, 48 h; method in brief: as §3
# 786-0 = assay: Growth inhibition of human 786-0 cells after 48 hrs by sulforhodamine B assay; conditions: 786-0, 48 h; method in brief: as §1
# SK-MEL-28 = assay: Growth inhibition of human SK-MEL-28 cells after 48 hrs by sulforhodamine B assay; conditions: SK-MEL-28, 48 h; method in brief: as §3
# [3] = Cytotoxicity against human CNS cancer cells after 48 hrs by sulforhodamine B assay; conditions: Cancer cell lines; method in brief: as §2
# [4] = Cytotoxicity against human prostate cancer cells after 48 hrs by sulforhodamine B assay; conditions: Cancer cell lines; method in brief: as §2
# [5] = Cytotoxicity against human lung cancer cells after 48 hrs by sulforhodamine B assay; conditions: Cancer cell lines; method in brief: as §2
# HL-60(TB) = assay: Growth inhibition of human HL-60(TB) cells after 48 hrs by sulforhodamine B assay; conditions: HL-60, 48 h
# Method in brief: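 NCI 60-cell panel. Cells were preincubated 24 h at 37 °C in 5% CO2, then time-zero plates were TCA-fixed. Drugs were dissolved in DMSO and given at five concentrations (10-fold or half-log dilutions) for 48 h. Suspension cells were fixed with TCA (16% final), stained with 0.4% SRB and read at 515 nm. GI50 is the concentration giving 50% decrease in net growth, taken from log concentration–growth curves.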
# CCRF-CEM = assay: Growth inhibition of human CCRF-CEM cells after 48 hrs by sulforhodamine B assay; method in brief: as §1
# SN12C = assay: Growth inhibition of human SN12C cells after 48 hrs by sulforhodamine B assay; method in brief: as §3
# UACC-62 = assay: Growth inhibition of human UACC62 cells after 48 hrs by sulforhodamine B assay; conditions: UACC-62, 48 h; method in brief: as §3
# IGROV-1 = assay: Growth inhibition of human IGROV1 cells after 48 hrs by sulforhodamine B assay; conditions: IGROV-1, 48 h; method in brief: as §1
# [6] = Cytotoxicity against human breast cancer cells after 48 hrs by sulforhodamine B assay; conditions: Cancer cell lines; method in brief: as §2
# M14 = assay: Growth inhibition of human M14 cells after 48 hrs by sulforhodamine B assay; conditions: M14, 48 h; method in brief: as §1
# OVCAR-3 = assay: Growth inhibition of human OVCAR-3 cells after 48 hrs by sulforhodamine B assay; conditions: OVCAR-3, 48 h; method in brief: as §1
# MDA-MB-435 = assay: Growth inhibition of human MDA-MB-435 cells after 48 hrs by sulforhodamine B assay; conditions: MDA-MB-435, 48 h; method in brief: as §1
# [7] = Cytotoxicity against human colon cancer cells after 48 hrs by sulforhodamine B assay; conditions: Cancer cell lines; method in brief: as §2
# LOX IMVI = assay: Growth inhibition of human LOXIMVI cells after 48 hrs by sulforhodamine B assay; method in brief: as §1
# HOP-92 = assay: Growth inhibition of human HOP92 cells after 48 hrs by sulforhodamine B assay; conditions: HOP-92, 48 h; method in brief: as §1
# SF-268 = assay: Growth inhibition of human SF268 cells after 48 hrs by sulforhodamine B assay; conditions: SF-268, 48 h; method in brief: as §1
# NCI-H460 = assay: Growth inhibition of human NCI-H460 cells after 48 hrs by sulforhodamine B assay; conditions: NCI-H460, 48 h; method in brief: as §1
# KM12 = assay: Growth inhibition of human KM12 cells after 48 hrs by sulforhodamine B assay; conditions: KM12, 48 h; method in brief: as §1
# MCF7 = assay: Growth inhibition of human MCF7 cells after 48 hrs by sulforhodamine B assay; conditions: MCF7, 48 h; method in brief: as §1
# HCT-116 = assay: Growth inhibition of human HCT116 cells after 48 hrs by sulforhodamine B assay; conditions: HCT-116, 48 h; method in brief: as §1
# SW-620 = assay: Growth inhibition of human SW620 cells after 48 hrs by sulforhodamine B assay; conditions: SW-620, 48 h; method in brief: as §3
smiles,measurement,setting,value
Cc1cc(C)n(C(=O)c2nn(-c3ccc(Cl)cc3)cc2O)n1,GI50,MDA-MB-468,8900 nM
same,GI50,[1],4950 nM
same,TGI,[1],71400 nM
same,CC50,[1],92800 nM
same,GI50,BT-549,2190 nM
same,GI50,T47D,3660 nM
same,GI50,HOP-62,5210 nM
same,GI50,NCI/ADR-RES,4420 nM
same,GI50,[2],5270 nM
same,TGI,[2],87800 nM
same,GI50,SNB-19,3600 nM
same,GI50,A498,2900 nM
same,GI50,EKVX,4870 nM
same,GI50,OVCAR-5,4980 nM
same,GI50,HT-29,3290 nM
same,GI50,UO-31,3010 nM
same,GI50,A549,3720 nM
same,GI50,UACC-257,16600 nM
same,GI50,786-0,9640 nM
same,GI50,SK-MEL-28,6280 nM
same,GI50,[3],3130 nM
same,TGI,[3],69200 nM
same,GI50,[4],6640 nM
same,GI50,[5],4690 nM
same,TGI,[5],81700 nM
same,GI50,HL-60(TB),3960 nM
same,GI50,CCRF-CEM,3660 nM
same,GI50,SN12C,3370 nM
same,GI50,UACC-62,3460 nM
same,GI50,IGROV-1,3160 nM
same,GI50,[6],4960 nM
same,GI50,M14,4690 nM
same,GI50,OVCAR-3,1270 nM
same,GI50,MDA-MB-435,3940 nM
same,GI50,[7],8130 nM
same,TGI,[7],85100 nM
same,GI50,LOX IMVI,3940 nM
same,GI50,HOP-92,4520 nM
same,GI50,SF-268,4130 nM
same,GI50,NCI-H460,2380 nM
same,GI50,KM12,5070 nM
same,GI50,MCF7,4520 nM
same,GI50,HCT-116,3420 nM
same,GI50,SW-620,8020 nM
Cc1c2c(nn1C(=O)c1nn(-c3ccc(Cl)cc3)cc1O)-c1ccccc1CC2,GI50,MDA-MB-468,262 nM
same,GI50,[1],140 nM
same,TGI,[1],52100 nM
same,CC50,[1],86400 nM
same,GI50,BT-549,29 nM
same,GI50,T47D,59 nM
same,GI50,HOP-62,44 nM
same,GI50,NCI/ADR-RES,46 nM
same,GI50,[2],115 nM
same,TGI,[2],83600 nM
same,GI50,SNB-19,45 nM
same,GI50,A498,24 nM
same,GI50,EKVX,71 nM
same,GI50,OVCAR-5,72 nM
same,GI50,HT-29,241 nM
same,GI50,UO-31,99 nM
same,GI50,A549,34 nM
same,GI50,UACC-257,210 nM
same,GI50,786-0,319 nM
same,GI50,SK-MEL-28,92 nM
same,GI50,[3],36 nM
same,TGI,[3],69100 nM
same,GI50,[4],44 nM
same,GI50,[5],47 nM
same,TGI,[5],68100 nM
same,GI50,HL-60(TB),51 nM
same,GI50,CCRF-CEM,57 nM
same,GI50,SN12C,41 nM
same,GI50,UACC-62,51 nM
same,GI50,IGROV-1,43 nM
same,GI50,[6],82 nM
same,TGI,[6],91700 nM
same,GI50,M14,96 nM
same,GI50,OVCAR-3,99 nM
same,GI50,MDA-MB-435,37 nM
same,GI50,[7],221 nM
same,TGI,[7],86300 nM
same,GI50,LOX IMVI,75 nM
same,GI50,HOP-92,52 nM
same,GI50,SF-268,48 nM
same,GI50,NCI-H460,28 nM
same,GI50,KM12,70 nM
same,GI50,MCF7,121 nM
same,GI50,HCT-116,34 nM
same,GI50,SW-620,360 nM
CC1=NN(C(=O)c2nn(-c3ccc(Cl)cc3)cc2O)C(=O)C1,GI50,MDA-MB-468,4570 nM
same,GI50,[1],1820 nM
same,TGI,[1],70500 nM
same,CC50,[1],93600 nM
same,GI50,BT-549,650 nM
same,GI50,T47D,2660 nM
same,GI50,HOP-62,1330 nM
same,GI50,NCI/ADR-RES,1890 nM
same,GI50,[2],1740 nM
same,TGI,[2],83800 nM
same,GI50,SNB-19,3160 nM
same,GI50,A498,450 nM
same,GI50,EKVX,2210 nM
same,GI50,OVCAR-5,3320 nM
same,GI50,HT-29,6160 nM
same,GI50,UO-31,670 nM
same,GI50,A549,820 nM
same,GI50,UACC-257,1060 nM
same,GI50,786-0,6450 nM
same,GI50,SK-MEL-28,3060 nM
same,GI50,[3],1090 nM
same,TGI,[3],79600 nM
same,GI50,[4],5220 nM
same,GI50,[5],1820 nM
same,TGI,[5],78200 nM
same,GI50,HL-60(TB),1170 nM
same,GI50,CCRF-CEM,420 nM
same,GI50,SN12C,1420 nM
same,GI50,UACC-62,1800 nM
same,GI50,IGROV-1,510 nM
same,GI50,[6],2020 nM
same,TGI,[6],90100 nM
same,GI50,M14,1780 nM
same,GI50,OVCAR-3,1210 nM
same,GI50,MDA-MB-435,1200 nM
same,GI50,[7],3090 nM
same,TGI,[7],95400 nM
same,GI50,LOX IMVI,1550 nM
same,GI50,HOP-92,3670 nM
same,GI50,SF-268,490 nM
same,GI50,NCI-H460,370 nM
same,GI50,KM12,2270 nM
same,GI50,MCF7,3610 nM
same,GI50,HCT-116,680 nM
same,GI50,SW-620,3410 nM
